≈ marks a conversion by molar mass, not a printed value. Calls of active or inactive are those of the source. No cut-off for these calls is given here.
How the values were obtained:
Staphylococcus aureus [1] = assay: Antibacterial activity against methicillin-resistant Staphylococcus aureus assessed as bacterial growth inhibition after 24 hrs by CLSI protocol based broth microdilution assay; assay type: functional
Staphylococcus aureus [2] = assay: Antibacterial activity against Staphylococcus aureus assessed as bacterial growth inhibition after 24 hrs by CLSI protocol based broth microdilution assay; assay type: functional
Candida albicans = assay: Antifungal activity against Candida albicans assessed as fungal growth inhibition after 24 hrs by CLSI protocol based broth microdilution assay; assay type: functional
Candida tropicalis = assay: Antifungal activity against Candida tropicalis assessed as fungal growth inhibition after 24 hrs by CLSI protocol based broth microdilution assay; assay type: functional
Pseudomonas aeruginosa = assay: Antibacterial activity against Pseudomonas aeruginosa assessed as bacterial growth inhibition after 24 hrs by CLSI protocol based broth microdilution assay; assay type: functional
Escherichia coli = assay: Antibacterial activity against Escherichia coli assessed as bacterial growth inhibition after 24 hrs by CLSI protocol based broth microdilution assay; assay type: functional
Staphylococcus aureus [3] = assay: Antibiofilm activity against methicillin-resistant Staphylococcus aureus ATCC 43300 assessed as reduction in biofilm biomass at 0.5 to 4 mg/L after 24 hrs by MTT assay; assay type: functional, organism-based; details: dose mg/L 0.5-4, time 24.0 hrs
Outline: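 Biofilm growth of MRSA ATCC 43300 measured in the presence of compound in cultivation plates, with a DMSO control. Significance of control vs treated is given at p < 0.05, 0.01 and 0.001.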

Staphylococcus aureus [4] = assay: Inhibition of Staphylococcus aureus ATCC 6538 fabI expressed in Escherichia coli BL21 (DE3) assessed as oxidation of NADPH to NADP+ using trans-2-octenoyl CoA as substrate incubated for 2 hrs in presence of NADPH by spectrophotometric analysis
Enterococcus faecium = assay: Antibacterial activity against Enterococcus faecium assessed as bacterial growth inhibition after 24 hrs by CLSI protocol based broth microdilution assay; assay type: functional
Bacillus cereus = assay: Antibacterial activity against Bacillus cereus assessed as bacterial growth inhibition after 24 hrs by CLSI protocol based broth microdilution assay; assay type: functional

| Structure (SMILES) | Activity (Staphylococcus aureus [1]) | Activity (Staphylococcus aureus [2]) | MIC (Candida albicans) | MIC (Candida tropicalis) | MIC (Pseudomonas aeruginosa) | MIC (Escherichia coli) | MIC (Staphylococcus aureus [1]) | Activity (Staphylococcus aureus [3]) | MIC (Staphylococcus aureus [2]) | inhibition (Staphylococcus aureus [4]) | MIC (Enterococcus faecium) | MIC (Bacillus cereus) |
| --- | --- | --- | --- | --- | --- | --- | --- | --- | --- | --- | --- | --- |
| Oc1c(Br)cc(Br)cc1/C=N\c1cccc(C(F)(F)F)c1 | inactive | inactive | ≥ 64 µg/mL | ≥ 64 µg/mL | ≥ 64 µg/mL | ≥ 64 µg/mL | – | – | – | – | – | – |
| Oc1ccc(Cl)cc1CNc1cc(C(F)(F)F)ccc1Cl | – | – | ≥ 64 µg/mL | ≥ 64 µg/mL | ≥ 64 µg/mL | ≥ 64 µg/mL | 1 µg/mL (≈ 2.97 µM) | Active | 1 µg/mL (≈ 2.97 µM) | Active | ≤ 2 µg/mL | ≤ 2 µg/mL |
| Oc1c(Br)cc(Cl)cc1/C=N\CCc1ccc(F)cc1 | – | – | ≥ 64 µg/mL | ≥ 64 µg/mL | ≥ 64 µg/mL | ≥ 64 µg/mL | – | – | – | – | – | – |
| Oc1c(Br)cc(Cl)cc1CNCCc1ccc(F)cc1 | – | – | ≥ 64 µg/mL | ≥ 64 µg/mL | ≥ 64 µg/mL | ≥ 64 µg/mL | – | – | – | – | – | – |
| CC1COc2c(N3CCN(C)CC3)c(F)cc3c(=O)c(C(=O)O)cn1c23 (configuration not stated) [OFLOXACIN] | – | – | ≥ 64 µg/mL | ≥ 64 µg/mL | ≥ 64 µg/mL | ≥ 64 µg/mL | – | – | – | – | – | – |
| Oc1cccc(NCc2cc(Cl)cc(Br)c2O)c1 | – | – | ≥ 64 µg/mL | ≥ 64 µg/mL | ≥ 64 µg/mL | ≥ 64 µg/mL | – | – | – | – | – | – |
| Oc1ccc(Cl)cc1/C=N\c1ccc(OC(F)(F)F)cc1 | – | – | ≥ 64 µg/mL | ≥ 64 µg/mL | ≥ 64 µg/mL | ≥ 64 µg/mL | – | – | – | – | – | – |
| Oc1ccc(/N=C\c2cc(Br)cc(Br)c2O)cc1 | inactive | inactive | ≥ 64 µg/mL | ≥ 64 µg/mL | ≥ 64 µg/mL | ≥ 64 µg/mL | – | – | – | – | – | – |
| Oc1ccc(NCc2cc(Br)cc(Br)c2O)cc1 | – | – | ≥ 64 µg/mL | ≥ 64 µg/mL | ≥ 64 µg/mL | ≥ 64 µg/mL | – | – | – | – | – | – |
| Oc1c(Br)cc(Br)cc1/C=N\c1cc(C(F)(F)F)ccc1Cl | inactive | inactive | ≥ 64 µg/mL | ≥ 64 µg/mL | ≥ 64 µg/mL | ≥ 64 µg/mL | – | – | – | – | – | – |
| Oc1ccc(Cl)cc1CNc1cc(C(F)(F)F)ccc1F | – | – | ≥ 64 µg/mL | ≥ 64 µg/mL | ≥ 64 µg/mL | ≥ 64 µg/mL | 32 µg/mL (≈ 100 µM) | – | 4 µg/mL (≈ 12.5 µM) | – | – | – |
| Oc1ccc(Cl)cc1CNc1ccc(OC(F)(F)F)cc1 | – | – | ≥ 64 µg/mL | ≥ 64 µg/mL | ≥ 64 µg/mL | ≥ 64 µg/mL | – | – | – | – | – | – |
| CN(C)[C@@H]1C(O)=C(C(N)=O)C(=O)[C@@]2(O)C(O)=C3C(=O)c4c(O)cccc4[C@@](C)(O)[C@H]3C[C@@H]12 [TETRACYCLINE] | – | – | ≥ 64 µg/mL | ≥ 64 µg/mL | ≥ 64 µg/mL | ≥ 64 µg/mL | – | – | – | – | – | – |
| Oc1ccc(Br)cc1/C=N\c1cccc(OC(F)(F)F)c1 | – | – | ≥ 64 µg/mL | ≥ 64 µg/mL | ≥ 64 µg/mL | ≥ 64 µg/mL | – | – | – | – | – | – |
| Oc1c(Br)cc(Cl)cc1/C=N\c1cc(C(F)(F)F)ccc1Cl | – | – | ≥ 64 µg/mL | ≥ 64 µg/mL | ≥ 64 µg/mL | ≥ 64 µg/mL | – | – | – | – | – | – |
| Oc1c(Cl)cc(Cl)cc1/C=N\c1cc(C(F)(F)F)ccc1Cl | – | – | ≥ 64 µg/mL | ≥ 64 µg/mL | ≥ 64 µg/mL | ≥ 64 µg/mL | – | – | – | – | – | – |
| Oc1cccc(/N=C\c2cc(Cl)cc(Br)c2O)c1 | – | – | ≥ 64 µg/mL | ≥ 64 µg/mL | ≥ 64 µg/mL | ≥ 64 µg/mL | – | – | – | – | – | – |
| Oc1c(Br)cc(Br)cc1CNc1cc(C(F)(F)F)ccc1Cl | – | – | ≥ 64 µg/mL | ≥ 64 µg/mL | ≥ 64 µg/mL | ≥ 64 µg/mL | 1 µg/mL (≈ 2.18 µM) | Active | 1 µg/mL (≈ 2.18 µM) | Active | ≤ 2 µg/mL | ≤ 2 µg/mL |

| Structure (SMILES) | Activity (Staphylococcus aureus [1]) | Activity (Staphylococcus aureus [2]) | MIC (Candida albicans) | MIC (Candida tropicalis) | MIC (Pseudomonas aeruginosa) | MIC (Escherichia coli) | MIC (Staphylococcus aureus [1]) | Activity (Staphylococcus aureus [3]) | MIC (Staphylococcus aureus [2]) | inhibition (Staphylococcus aureus [4]) | MIC (Enterococcus faecium) | MIC (Bacillus cereus) |
| --- | --- | --- | --- | --- | --- | --- | --- | --- | --- | --- | --- | --- |
| C[C@@H]1[C@H](O)[C@@H](C)/C=C/C=C/C=C/C=C/C=C/C=C/C=C/[C@H](O[C@@H]2O[C@H](C)[C@@H](O)[C@H](N)[C@@H]2O)C[C@@H]2O[C@](O)(C[C@@H](O)C[C@@H](O)[C@H](O)CC[C@@H](O)C[C@@H](O)CC(=O)O[C@H]1C)C[C@H](O)[C@H]2C(=O)O [AMPHOTERICIN B] | – | – | ≥ 64 µg/mL | ≥ 64 µg/mL | ≥ 64 µg/mL | ≥ 64 µg/mL | – | – | – | – | – | – |
| Oc1c(Br)cc(Br)cc1CNc1cccc(C(F)(F)F)c1 | – | – | ≥ 64 µg/mL | ≥ 64 µg/mL | ≥ 64 µg/mL | ≥ 64 µg/mL | – | Active | ≤ 2 µg/mL | Active | ≤ 2 µg/mL | ≤ 2 µg/mL |
| Oc1c(Br)cc(Cl)cc1/C=N\c1cccc(C(F)(F)F)c1 | – | – | ≥ 64 µg/mL | ≥ 64 µg/mL | ≥ 64 µg/mL | ≥ 64 µg/mL | – | – | – | – | – | – |
| Oc1ccc(Br)cc1CNc1cccc(OC(F)(F)F)c1 | – | – | ≥ 64 µg/mL | ≥ 64 µg/mL | ≥ 64 µg/mL | ≥ 64 µg/mL | – | – | – | – | – | – |
| Oc1ccc(Br)cc1CNc1cc(C(F)(F)F)ccc1F | – | – | ≥ 64 µg/mL | ≥ 64 µg/mL | ≥ 64 µg/mL | ≥ 64 µg/mL | 16 µg/mL (≈ 43.9 µM) | – | 16 µg/mL (≈ 43.9 µM) | – | – | – |
| Oc1ccc(Br)cc1CNc1cc(C(F)(F)F)ccc1Cl | – | – | ≥ 64 µg/mL | ≥ 64 µg/mL | ≥ 64 µg/mL | ≥ 64 µg/mL | 1 µg/mL (≈ 2.63 µM) | Active | 2 µg/mL (≈ 5.25 µM) | Active | ≤ 2 µg/mL | ≤ 2 µg/mL |
| Oc1ccc(Cl)cc1/C=N\c1cc(C(F)(F)F)ccc1F | – | – | ≥ 64 µg/mL | ≥ 64 µg/mL | ≥ 64 µg/mL | ≥ 64 µg/mL | – | – | – | – | – | – |
| Oc1cc(Cl)ccc1Oc1ccc(Cl)cc1Cl [TRICLOSAN] | – | – | ≥ 64 µg/mL | ≥ 64 µg/mL | ≥ 64 µg/mL | ≥ 64 µg/mL | – | – | – | – | – | – |
| Oc1c(Br)cc(Cl)cc1CNc1cccc(C(F)(F)F)c1 | – | – | ≥ 64 µg/mL | ≥ 64 µg/mL | ≥ 64 µg/mL | ≥ 64 µg/mL | – | Active | ≤ 2 µg/mL | Active | ≤ 2 µg/mL | ≤ 2 µg/mL |
| Oc1c(Br)cc(Br)cc1/C=N\c1cc(C(F)(F)F)ccc1F | inactive | inactive | ≥ 64 µg/mL | ≥ 64 µg/mL | ≥ 64 µg/mL | ≥ 64 µg/mL | – | – | – | – | – | – |
| Oc1ccc(Br)cc1/C=N\c1cc(C(F)(F)F)ccc1F | – | – | ≥ 64 µg/mL | ≥ 64 µg/mL | ≥ 64 µg/mL | ≥ 64 µg/mL | – | – | – | – | – | – |
| Oc1c(Br)cc(Br)cc1CNc1cc(C(F)(F)F)ccc1F | – | – | ≥ 64 µg/mL | ≥ 64 µg/mL | ≥ 64 µg/mL | ≥ 64 µg/mL | 4 µg/mL (≈ 9.03 µM) | – | 4 µg/mL (≈ 9.03 µM) | – | – | – |
| Oc1ccc(Cl)cc1/C=N\c1cc(C(F)(F)F)ccc1Cl | – | – | ≥ 64 µg/mL | ≥ 64 µg/mL | ≥ 64 µg/mL | ≥ 64 µg/mL | – | – | – | – | – | – |
| Oc1c(Cl)cc(Cl)cc1CNc1cc(C(F)(F)F)ccc1Cl | – | – | ≥ 64 µg/mL | ≥ 64 µg/mL | ≥ 64 µg/mL | ≥ 64 µg/mL | – | Active | ≤ 2 µg/mL | Active | ≤ 2 µg/mL | ≤ 2 µg/mL |
| Oc1ccc(Br)cc1/C=N\c1cc(C(F)(F)F)ccc1Cl | – | – | ≥ 64 µg/mL | ≥ 64 µg/mL | ≥ 64 µg/mL | ≥ 64 µg/mL | – | – | – | – | – | – |
| Oc1c(Br)cc(Cl)cc1CNCCc1ccc(Br)cc1 | – | – | ≥ 64 µg/mL | ≥ 64 µg/mL | ≥ 64 µg/mL | ≥ 64 µg/mL | – | – | – | – | – | – |
| Oc1c(Br)cc(Cl)cc1/C=N\CCc1ccc(Br)cc1 | – | – | ≥ 64 µg/mL | ≥ 64 µg/mL | ≥ 64 µg/mL | ≥ 64 µg/mL | – | – | – | – | – | – |
